Measured values of several laboratories.
Lines come from different studies, so protocols differ.
Target: 5'-AMP-activated protein kinase catalytic subunit alpha-2 (PRKAA2, Homo sapiens, UniProt P54646)

The inhibition of `c1ccc(CNc2nc(N3CCOc4ccccc43)nc3c2CCCC3)cc1` is reported as -6.2% (target engagement in cells; inhibitor; chemoproteomics; 20 mM).
`CN([C@@H]1CCc2c(CC(=O)O)c3cc(S(C)(=O)=O)ccc3n2C1)S(=O)(=O)c1ccc(F)cc1` gave a remaining binding of 100% (cell-free assay; competition with immobilised ligand; 1 µM).
`Cc1ccc(NC(=O)c2ccc(C)c(C(F)(F)F)c2)cc1C#Cc1nn(C2CCC(O)CC2)c2ncnc(N)c12` (stereo not drawn) has a remaining signal of 90% (cell-free assay; 10 µM).
With `COc1cc(-c2cc(-c3ccc(N4CCNCC4)cc3)cnc2C)cc(OC)c1OC` the inhibition was 1% (enzyme activity; inhibitor; 1 µM).
`O=C(O)c1cc(-c2ccc(C3CCNCC3)cc2)c2ccc(-c3ccc(C(F)(F)F)cc3)cc2c1` has a remaining binding of 100% (cell-free assay; competition with immobilised ligand; 1 µM).
With `COc1cc(Cl)c(C(=O)N[C@@H](CN[C@H]2CC[C@@H](N)CC2)Cc2ccc(C#N)cc2)cc1-c1ccc(CN[C@H](C)c2ccc(C)cc2)o1` the remaining activity was 89% (enzyme activity; inhibitor; 1 µM).
`Cc1cc(NC(=O)c2cccc3cc(-c4cccc5[nH]nc(N)c45)ccc23)ccc1F` has an activity vs control of 97% (enzyme activity; inhibitor; 0.1 µM).
With `CC(=O)N1CCC(c2ccc(C(=O)NC(=N)N)cc2C(F)(F)F)CC1` the remaining binding was 100% (cell-free assay; competition with immobilised ligand; 1 µM).
The inhibition of `CCCCNc1ncc2c(-c3ccc(F)cc3)nn(C[C@H]3CC[C@H](N)CC3)c2n1` is reported as 22.8% (target engagement in cells; inhibitor; chemoproteomics; 20 mM).
`O=C(O)[C@H]1[C@H](Cn2nnc3ccccc3c2=O)CC[C@@H]1C(=O)c1ccc(OCCC2CCOCC2)cc1` has a remaining binding of 100% (cell-free assay; competition with immobilised ligand; 1 µM).
`Cc1cnc(NC2CCOCC2)nc1-n1cnc(C(=O)NC(CN)c2cc(F)cc(Cl)c2)c1` (stereo not drawn) has a remaining activity of 31% (enzyme activity; inhibitor; radiometric; 1 µM).
With `CCCOc1ccc(OC)c(F)c1C(=O)c1ccc(C(=O)N[C@@H]2CNC[C@H]2NC(=O)c2ccc3[nH]ncc3c2)cc1` the remaining activity was 51% (enzyme activity; inhibitor; 50 nM).
